{"source": "PubChem BioAssay AID1257", "about": "(The Scripps Research Institute Molecular Screening Center, 2008)", "molecular_target": "Neuropeptide Y receptor type 2 (Homo sapiens) (UniProt P49146)", "sequence (P49146 whole entry, looked up)": "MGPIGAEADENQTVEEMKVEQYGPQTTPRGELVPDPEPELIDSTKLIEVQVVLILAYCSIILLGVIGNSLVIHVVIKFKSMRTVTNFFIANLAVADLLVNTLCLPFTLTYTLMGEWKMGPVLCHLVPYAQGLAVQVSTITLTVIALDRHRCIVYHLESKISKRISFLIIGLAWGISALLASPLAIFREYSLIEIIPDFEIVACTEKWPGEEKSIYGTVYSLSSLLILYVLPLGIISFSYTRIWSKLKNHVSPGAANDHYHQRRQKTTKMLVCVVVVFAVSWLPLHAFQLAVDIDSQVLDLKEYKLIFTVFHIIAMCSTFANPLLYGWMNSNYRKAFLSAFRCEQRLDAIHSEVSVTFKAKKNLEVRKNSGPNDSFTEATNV", "experiment": "blockers of human NPY-Y2 signalling – HEK293-CNG cells, membrane potential fluorescence, triplicate, confirmation (AID 1257);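 also: 0% = DMSO with NPY challenge and 100% = BIIE0246 high control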", "details": "HEK293 NPY-Y2 CNG channel, at 2.8 µM, stronger effect = higher value", "procedure,_shortened": "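Material: HEK293 cells expressing NPY-Y2 receptor and CNG channel; Control set: BIIE0246 as high control, DMSO as low control; Measured by: membrane potential dye fluorescence; Also added: NPY 8 nM plus isoproterenol 1 µM, Ro 20-1724 25 µM; Doses: single nominal compound dose of 2.8 µM; Times: 60 min NPY incubation, room temperature.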", "note": "Some of the results follow. A number with no mark means an inactive call.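 The calls were made as follows: active = mean inhibition of triplicate wells above the hit cutoff set in the primary screen (cut at about 17% in these data); inactive = the rest.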"}
{"smiles": "O=C(COC(=O)c1ccccc1)Nc1ccc(Cl)cc1C(=O)c1ccccc1", "values": [{"measurement": "inhibition", "value": 15.9, "unit": "%"}]}
